Assay results from ChEMBL document CHEMBL4699606, “New type of anti-influenza agents based on benzo[d][1,3]dithiol core” (Bioorg Med Chem Lett, 2020).
Activity calls are given as the source filed them. The rule behind the calls is not given here.

Key:
[1] = Selectivity index, ratio of CC50 for dog MDCK cells to IC50 for Influenza A virus (A/California/07/09(H1N1)) pdm09 infected in MDCK cells; type: toxicity, cell-based; details: read-out: Ratio CC50/IC50
[2] = Antiviral activity against Influenza A virus (A/California/07/09(H1N1))pdm09 infected in MDCK cells assessed as reduction in viral replication preincubated with compound for 1 hr followed by viral infection and measured after viral cultivation for 48 hrs by hemagglutination test; type: functional, cell-based, Influenza A virus (A/California/07/2009(H1N1))
[3] = Cytotoxicity against dog MDCK cells assessed as reduction in cell viability by MTT assay; type: cell-based, Canis lupus familiaris
[4] = test system: Influenza A virus (A/California/07/2009(H1N1)); assay: Anti-membranotropic activity against Influenza A virus (A/California/07/09(H1N1))pdm09 hemagglutinin assessed as inhibition of HA-driven chicken erythrocytes membrane fusion incubated for 30 mins by fusogenic activity assay
Outline: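 Compound mixed with virus and held 30 min at room temperature, then combined with 0.75% chicken erythrocytes at +4 °C. Fusion was triggered with MES buffer at pH 5.0. After erythrocytes sedimented, haemoglobin released by membrane lysis was read as optical density at 405 nm.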

MDCK = assay: Antiviral activity against Influenza A virus (A/California/07/09(H1N1))pdm09 infected in MDCK cells assessed as suppression of viral replication at early stage of viral cycle after 2 hpi by time of addition assay; type: functional, cell-based; details: Influenza A virus (A/California/07/2009(H1N1)), time 2.0 hrs
Outline: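 Time-of-addition study in MDCK cells. Compound added at set times relative to infection (time 0 = moment of infection). Read-out was the infectious activity of viral progeny, assayed in MDCK cells.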

[5] = test system: Influenza A virus (A/California/07/2009(H1N1)); assay: Inhibition of Influenza A virus (A/California/07/09(H1N1))pdm09 hemagglutinin receptor binding activity

| Compound | selectivity ratio [1] | IC50 [2] [µM] | CC50 [3] [µM] | inhibition [4] | Activity (MDCK) | inhibition [5] |
| --- | --- | --- | --- | --- | --- | --- |
| O=C(Nc1cc(C(F)(F)F)cc2sc(=O)sc12)C(F)(F)F | 12 | 0.2 | 2.2 | – | – | – |
| CC(=O)Nc1cc(C(F)(F)F)cc2sc(=O)sc12 | 3 | 38 | 95 | – | – | – |
| NC(=O)c1ncn([C@@H]2O[C@H](CO)[C@@H](O)[C@H]2O)n1 [RIBAVIRIN] | 48 | 44 | > 2130 | – | – | – |
| Nc1cc(C(F)(F)F)cc2sc(=O)sc12 | 11 | 19 | 212 | – | – | – |
| O=C(CCN1CCCCC1)Nc1cc(C(F)(F)F)cc2sc(=O)sc12 | 1 | > 28.2 | 34 | – | – | – |
| O=C(CN1CCCCC1)Nc1cc(C(F)(F)F)cc2sc(=O)sc12 | 29 | 18 | 532 | Dose-dependent effect | Active | inactive |
| O=C(CN1CCOCC1)Nc1cc(C(F)(F)F)cc2sc(=O)sc12 | 3 | 5 | 13 | – | – | – |
| O=C(CCN1CCCC1)Nc1cc(C(F)(F)F)cc2sc(=O)sc12 | 12 | 6 | 75 | – | – | – |
| O=C(CCN1CCOCC1)Nc1cc(C(F)(F)F)cc2sc(=O)sc12 | 11 | 9 | 104 | – | – | – |
| CC(N)C12CC3CC(CC(C3)C1)C2 (stereo not given) [RIMANTADINE] | 9 | 41 | – | – | – | – |
| O=C(CN1CCCC1)Nc1cc(C(F)(F)F)cc2sc(=O)sc12 | 4 | 191 | > 829 | – | – | – |
